Common to all, as to assay type: functional
One experiment has as its system Pseudomonas aeruginosa. Description: Antibacterial activity against Pseudomonas aeruginosa strain 27853. Summed up: (§1)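 Broth microdilution MIC run to NCCLS standards: serial 2-fold dilutions in cation-adjusted Mueller–Hinton broth, inoculum ~5 × 10^5 CFU/mL, incubated 35 °C for 18–24 h. Trays were read by eye, and the MIC was taken as the lowest concentration giving complete growth inhibition (no visible turbidity).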

The subject of experiment [1] is Staphylococcus aureus. Description: Antibacterial activity against Staphylococcus aureus strain St au 29213. Summed up: as §1
A further experiment deals with Escherichia coli. Description: Antibacterial activity against Escherichia coli strain 25922. A digest of the protocol: as §1
The test system of a further experiment is Enterococcus faecalis. Description: Antibacterial activity against Enterococcus faecalis strain 29212. A digest of the protocol:
as §1

In experiment [2] the test system is Staphylococcus aureus. Description: Antibacterial activity against Staphylococcus aureus strain St au 33591 MRSA. Summed up:
as §1

Values after ≈ are worked out from the molar mass of the structure shown.

Consider `O=C(O)c1cn(-c2ccc(O)cc2)c2cc(N3CC4CC3CN4)c(F)cc2c1=O` (stereo not given), for which the MIC in the experiment on Pseudomonas aeruginosa is 6.25 µg/mL (≈ 15.8 µM); in the experiment on Staphylococcus aureus [1] it was 0.78 µg/mL (≈ 1.97 µM); in the experiment on Escherichia coli, 1.56 µg/mL (≈ 3.95 µM); in the experiment on Enterococcus faecalis, 12.5 µg/mL (≈ 31.6 µM); in the experiment with Staphylococcus aureus [2] it was 0.78 µg/mL (≈ 1.97 µM).
For `N[C@@H]1CN(c2cc3c(cc2F)c(=O)c(C(=O)O)cn3-c2ccc(O)cc2)CC12CC2`, the MIC was 1.56 µg/mL (≈ 3.81 µM) in the experiment with Pseudomonas aeruginosa; 0.2 µg/mL (≈ 0.488 µM) in the experiment on Staphylococcus aureus [1]; 0.2 µg/mL (≈ 0.488 µM) against Escherichia coli; 0.78 µg/mL (≈ 1.91 µM) in the experiment with Enterococcus faecalis; 0.1 µg/mL (≈ 0.244 µM) with Staphylococcus aureus [2].
Turning to `N[C@@H]1CCC[C@@H]2CN(c3cc4c(cc3F)c(=O)c(C(=O)O)cn4-c3ccc(O)cc3)C[C@@H]21`, the MIC in the experiment with Pseudomonas aeruginosa stood at 12.5 µg/mL (≈ 28.6 µM); in the experiment with Staphylococcus aureus [1] it was 0.2 µg/mL (≈ 0.457 µM); in the experiment on Escherichia coli, 3.13 µg/mL (≈ 7.15 µM); with Enterococcus faecalis it was 1.56 µg/mL (≈ 3.57 µM); against Staphylococcus aureus [2], 0.2 µg/mL (≈ 0.457 µM).
As to `NC1CCN(c2cc3c(cc2F)c(=O)c(C(=O)O)cn3-c2ccc(O)cc2)C1` (stereo not given), the MIC in the experiment with Pseudomonas aeruginosa was found to be 1.56 µg/mL (≈ 4.07 µM); with Staphylococcus aureus [1] it was 0.4 µg/mL (≈ 1.04 µM); with Escherichia coli it was 0.4 µg/mL (≈ 1.04 µM); against Enterococcus faecalis it was 3.13 µg/mL (≈ 8.16 µM); in the experiment on Staphylococcus aureus [2], 0.4 µg/mL (≈ 1.04 µM).
Turning to `COc1c(N2CC3CC2CN3)c(F)cc2c(=O)c(C(=O)O)cn(-c3ccc(O)cc3)c12` (stereo not given), the MIC is 12.5 µg/mL (≈ 29.4 µM) with Pseudomonas aeruginosa; 6.25 µg/mL (≈ 14.7 µM) in the experiment with Staphylococcus aureus [1]; 6.25 µg/mL (≈ 14.7 µM) in the experiment with Escherichia coli; more than 50 µg/mL in the experiment with Enterococcus faecalis; 3.13 µg/mL (≈ 7.36 µM) in the experiment on Staphylococcus aureus [2].
Take `CN1CCN(c2nc3c(cc2F)c(=O)c(C(=O)O)cn3-c2ccc(O)cc2)CC1`: the MIC with Pseudomonas aeruginosa amounted to 3.13 µg/mL (≈ 7.86 µM); with Staphylococcus aureus [1], 0.2 µg/mL (≈ 0.502 µM); against Escherichia coli it was 0.05 µg/mL (≈ 0.126 µM); with Enterococcus faecalis it was 1.56 µg/mL (≈ 3.92 µM); in the experiment with Staphylococcus aureus [2], 0.2 µg/mL (≈ 0.502 µM).
For `COc1c(N2CCC(CN)C2)c(F)cc2c(=O)c(C(=O)O)cn(-c3ccc(O)cc3)c12` (stereo not given), the MIC was 50 µg/mL (≈ 117 µM) against Pseudomonas aeruginosa; 3.13 µg/mL (≈ 7.32 µM) against Staphylococcus aureus [1]; 6.25 µg/mL (≈ 14.6 µM) in the experiment with Escherichia coli; 25 µg/mL (≈ 58.5 µM) in the experiment with Enterococcus faecalis; 3.13 µg/mL (≈ 7.32 µM) in the experiment with Staphylococcus aureus [2].
On to `COc1c(N2CCN(C)CC2)c(F)cc2c(=O)c(C(=O)O)cn(-c3ccc(O)cc3)c12`, for which the minimum inhibitory concentration (MIC) with Pseudomonas aeruginosa turned out to be 3.13 µg/mL (≈ 7.32 µM); against Staphylococcus aureus [1] it was 0.4 µg/mL (≈ 0.936 µM); against Escherichia coli, 0.1 µg/mL (≈ 0.234 µM); in the experiment with Enterococcus faecalis, 3.13 µg/mL (≈ 7.32 µM); against Staphylococcus aureus [2] it was 0.4 µg/mL (≈ 0.936 µM).
For `COc1c(N2CCC(N)C2)c(F)cc2c(=O)c(C(=O)O)cn(-c3ccc(O)cc3)c12` (stereo not given), the minimal inhibitory concentration (MIC) with Pseudomonas aeruginosa was 6.25 µg/mL (≈ 15.1 µM); in the experiment on Staphylococcus aureus [1], 1.56 µg/mL (≈ 3.77 µM); with Escherichia coli, 1.56 µg/mL (≈ 3.77 µM); against Enterococcus faecalis, 25 µg/mL (≈ 60.5 µM); in the experiment with Staphylococcus aureus [2] it was 1.56 µg/mL (≈ 3.77 µM).
In the case of `COc1c(N2CCNCC2)c(F)cc2c(=O)c(C(=O)O)cn(-c3ccc(O)cc3)c12`, the MIC turned out to be 6.25 µg/mL (≈ 15.1 µM) against Pseudomonas aeruginosa; 0.2 µg/mL (≈ 0.484 µM) against Staphylococcus aureus [1]; 0.78 µg/mL (≈ 1.89 µM) against Escherichia coli; 25 µg/mL (≈ 60.5 µM) with Enterococcus faecalis; 0.4 µg/mL (≈ 0.968 µM) in the experiment on Staphylococcus aureus [2].
In the case of `C[C@@H]1CN(c2cc3c(cc2F)c(=O)c(C(=O)O)cn3-c2ccc(O)cc2)C[C@H]1N`, the MIC worked out at 1.56 µg/mL (≈ 3.93 µM) in the experiment with Pseudomonas aeruginosa; 0.2 µg/mL (≈ 0.503 µM) against Staphylococcus aureus [1]; 0.2 µg/mL (≈ 0.503 µM) in the experiment on Escherichia coli; 1.56 µg/mL (≈ 3.93 µM) against Enterococcus faecalis; 0.2 µg/mL (≈ 0.503 µM) in the experiment with Staphylococcus aureus [2].
Consider `COc1c(N2CC3CCCNC3C2)c(F)cc2c(=O)c(C(=O)O)cn(-c3ccc(O)cc3)c12` (stereo not given), for which the MIC in the experiment on Pseudomonas aeruginosa was 6.25 µg/mL (≈ 13.8 µM); against Staphylococcus aureus [1] it was 0.78 µg/mL (≈ 1.72 µM); against Escherichia coli it was 1.56 µg/mL (≈ 3.44 µM); against Enterococcus faecalis it was 12.5 µg/mL (≈ 27.6 µM); with Staphylococcus aureus [2], 0.78 µg/mL (≈ 1.72 µM).
Take `C[C@@H]1CN(c2nc3c(cc2F)c(=O)c(C(=O)O)cn3-c2ccc(O)cc2)C[C@H](C)N1`: the MIC against Pseudomonas aeruginosa was 6.25 µg/mL (≈ 15.2 µM); in the experiment with Staphylococcus aureus [1], 3.13 µg/mL (≈ 7.59 µM); against Escherichia coli it was 0.4 µg/mL (≈ 0.97 µM); against Enterococcus faecalis, 12.5 µg/mL (≈ 30.3 µM); in the experiment with Staphylococcus aureus [2], 6.25 µg/mL (≈ 15.2 µM).
As for `COc1c(N2C[C@@H]3[C@@H](N)[C@@H]3C2)c(F)cc2c(=O)c(C(=O)O)cn(-c3ccc(O)cc3)c12`, the MIC came out at 1.56 µg/mL (≈ 3.67 µM) against Pseudomonas aeruginosa; 0.1 µg/mL (≈ 0.235 µM) with Staphylococcus aureus [1]; 0.1 µg/mL (≈ 0.235 µM) in the experiment with Escherichia coli; 1.56 µg/mL (≈ 3.67 µM) in the experiment on Enterococcus faecalis; 0.1 µg/mL (≈ 0.235 µM) with Staphylococcus aureus [2].
On to `O=C(O)c1cn(-c2ccc(O)cc2)c2nc(N3CC4CC3CN4)c(F)cc2c1=O` (stereo not given), for which the MIC in the experiment on Pseudomonas aeruginosa was 3.13 µg/mL (≈ 7.9 µM); with Staphylococcus aureus [1], 1.56 µg/mL (≈ 3.94 µM); against Escherichia coli it was 1.56 µg/mL (≈ 3.94 µM); against Enterococcus faecalis it was more than 50 µg/mL; in the experiment on Staphylococcus aureus [2], 3.13 µg/mL (≈ 7.9 µM).
In the case of `O=C(O)c1cn(-c2ccc(O)cc2)c2nc(N3CCNCC3)c(F)cc2c1=O`, the MIC was determined as 3.13 µg/mL (≈ 8.14 µM) with Pseudomonas aeruginosa; 1.56 µg/mL (≈ 4.06 µM) in the experiment on Staphylococcus aureus [1]; 1.56 µg/mL (≈ 4.06 µM) against Escherichia coli; 12.5 µg/mL (≈ 32.5 µM) against Enterococcus faecalis; 1.56 µg/mL (≈ 4.06 µM) with Staphylococcus aureus [2].
`COc1c(N2C[C@@H](C)[C@H](C)C2)c(F)cc2c(=O)c(C(=O)O)cn(-c3ccc(O)cc3)c12`: the MIC in the experiment on Pseudomonas aeruginosa amounted to 6.25 µg/mL (≈ 14.7 µM); in the experiment on Staphylococcus aureus [1] it was 0.78 µg/mL (≈ 1.83 µM); with Escherichia coli it was 0.78 µg/mL (≈ 1.83 µM); against Enterococcus faecalis it was 12.5 µg/mL (≈ 29.3 µM); with Staphylococcus aureus [2], 0.78 µg/mL (≈ 1.83 µM).

Values taken from ChEMBL document CHEMBL1138748, “A prodrug approach toward the development of water soluble fluoroquinolones and structure--activity relationships of quinoline-3-carboxylic acids” (2004).
